Active and inactive are the calls of the source. No cut-off for these calls is given here.
Tests used:
Yersinia ruckeri [1] = assay: Antimicrobial activity against Yersinia ruckeri; type: functional
Procedure, shortened: (§1)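 Exponential-phase cultures (overnight broth diluted 1:1,000) in tryptic soy broth, with 1% NaCl added for vibrios, at 25°C. Cultures at 1 × 10^7 CFU/ml were mixed with an equal volume of medium containing cecropin B and shaken at 200 rpm. OD570 was read every 4 h over 16 h. Growth-curve area (Simpson's rule) was divided by the drug-free control to give a fractional area. MIC is the x-intercept of the trend line of fractional area versus concentration. Mean ± SD of three experiments, each in triplicate.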

CHSE-214 [2] = assay: Antimicrobial activity against compound-exposed Vibrio anguillarum 775 infected in CHSE-214 cells assessed as increase in adhesion to cells at 120 ug/ml after 60 mins relative to control; type: functional, cell-based
Procedure, shortened: (§2)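 CHSE-214 cells (CO2-independent medium, 10% FBS, 20°C, no antibiotics) at 80% confluence were incubated with mid-log V. anguillarum (unexposed or cecropin B-exposed) at an MOI of 100 for 0–90 min at ~22°C. Monolayers were washed twice in PBS and lysed with 1% Triton X-100, and lysates were plated. Adherent bacteria were counted per CHSE-214 cell.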

Yersinia ruckeri [3] = assay: Antimicrobial activity against Yersinia ruckeri assessed as appearance of ridges on outer surface of the bacterial cell at 90 ug/ml by SEM; type: functional
Procedure, shortened: (§3)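 Exponential-phase broth cultures, with or without prior cecropin B exposure, were adhered 10 min at room temperature to poly-L-lysine-coated chips. Chips were fixed in 2% glutaraldehyde in cacodylate buffer for 30 min, then in 1% osmium tetroxide overnight. Samples were dehydrated through an ethanol series, critical-point dried, gold sputter-coated and examined by scanning electron microscopy.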

Vibrio vulnificus [4] = assay: Antimicrobial activity against Vibrio vulnificus assessed as reduced cell size at 70 ug/ml by SEM; type: functional, organism-based; procedure, shortened: as §3
Vibrio anguillarum 775 [5] = assay: Antimicrobial activity against Vibrio anguillarum 775 assessed as increase in bacterial survival at 100 ug/ml by broth culture growth inhibition assay; type: functional
Procedure, shortened: (§4)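 Broth growth-inhibition assay in tryptic soy broth (1% NaCl for vibrios) at 25°C, 200 rpm. Cultures started at 1 × 10^7 CFU/ml and were mixed 1:1 with cecropin B-containing medium. OD570 was read every 4 h for 16 h. Fractional survival is the area under the growth curve (Simpson's rule) relative to the untreated control.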

Pseudomonas fluorescens [6] = assay: Antimicrobial activity against Pseudomonas fluorescens; type: functional; procedure, shortened: as §1
[7] = Antimicrobial activity against Vibrio anguillarum 775 selected after passage with 120 ug/ml of compound; type: functional
Vibrio vulnificus [8] = assay: Antimicrobial activity against Vibrio vulnificus assessed as increase in bacterial survival at 100 ug/ml by broth culture growth inhibition assay; type: functional, organism-based; procedure, shortened: as §4
CHSE-214 [9] = assay: Antimicrobial activity against compound-exposed Vibrio anguillarum 775 infected in CHSE-214 cells assessed as increase in adhesion to cells at 120 ug/ml after 30 mins relative to control; type: functional, cell-based; procedure, shortened: as §2
Vibrio vulnificus [10] = assay: Antimicrobial activity against Vibrio vulnificus assessed as appearance of rugose membrane shape at 70 ug/ml by SEM; type: functional, organism-based; procedure, shortened: as §3
Vibrio anguillarum 775 [11] = assay: Antimicrobial activity against Vibrio anguillarum 775 assessed as reduction in extracellular product secreted by cells at 120 ug/ml; type: functional; procedure, shortened: as §3
Vibrio vulnificus [12] = assay: Antimicrobial activity against Vibrio vulnificus; type: functional; procedure, shortened: as §1
[13] = Antimicrobial activity against Vibrio anguillarum 775 selected after 120 ug/ml of drug exposure; type: functional
Procedure, shortened: (§5)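 Bacteria were grown 16 h in broth with cecropin B at a concentration chosen empirically to allow growth to mid-log (OD600 ~0.4). Cultures were then diluted to 1 × 10^7 CFU/ml and the MIC was determined by the 16-h OD570 growth-curve area method. Mean ± SD of three experiments, each in triplicate.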

Vibrio anguillarum 775 [14] = assay: Antimicrobial activity against Vibrio anguillarum 775 infected in medaka fish assessed as mortality at 120 ug/ml by immersion challenge assay; type: functional
Procedure, shortened: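 Groups of 20 medaka, 7–8 months old, were immersed 90 min in PBS (pH 7.3, 1.0% NaCl) containing 1 × 10^5 CFU/ml V. anguillarum, either unexposed or pre-exposed to 120 μg/ml cecropin B. Cumulative mortality was recorded over 14 days. Three separate experiments, mean ± SD.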

CHSE-214 [15] = assay: Antimicrobial activity against compound-exposed Vibrio anguillarum 775 infected in CHSE-214 cells assessed as increase in adhesion to cells at 120 ug/ml after 90 mins relative to control; type: functional, cell-based; procedure, shortened: as §2
Yersinia ruckeri [16] = assay: Antimicrobial activity against Yersinia ruckeri assessed as increase in bacterial survival at 100 ug/ml by broth culture growth inhibition assay; type: functional; procedure, shortened: as §4
Vibrio vulnificus [17] = assay: Antimicrobial activity against Vibrio vulnificus assessed as loss of flagella at 70 ug/ml by SEM; type: functional, organism-based; procedure, shortened: as §3
[18] = Antimicrobial activity against Vibrio anguillarum 775; type: functional; procedure, shortened: as §1
Vibrio vulnificus [19] = assay: Antimicrobial activity against Vibrio vulnificus selected after 70 ug/ml of drug exposure; type: functional; procedure, shortened: as §5
Pseudomonas fluorescens [20] = assay: Antimicrobial activity against Pseudomonas fluorescens selected after 20 ug/ml of drug exposure; type: functional; procedure, shortened: as §5

Q: With “H-KWKVFKKIEKMGRNIRNGIVKAGPAIAVLGEAKAL-NH2 [CECROPIN B]” as the substance, how does the MIC (Yersinia ruckeri [1]) read?
A: 100 µg/mL

Q: What about the Activity (CHSE-214 [2]) of the same substance?
A: inactive

Q: And the Activity (Yersinia ruckeri [3])?
A: inactive

Q: What about the Activity (Vibrio vulnificus [4]) of the same substance?
A: inactive

Q: And the Activity (Vibrio anguillarum 775 [5])?
A: inactive

Q: And the MIC (Pseudomonas fluorescens [6])?
A: 25 µg/mL

Q: And the MIC [7]?
A: 142 µg/mL

Q: What about the Activity (Vibrio vulnificus [8]) of the same substance?
A: inactive

Q: What about the Activity (CHSE-214 [9]) of the same substance?
A: inactive

Q: What about the Activity (Vibrio vulnificus [10]) of the same substance?
A: inactive

Q: What about the Activity (Vibrio anguillarum 775 [11]) of the same substance?
A: inactive

Q: And the MIC (Vibrio vulnificus [12])?
A: 85 µg/mL

Q: And the MIC [13]?
A: 209 µg/mL

Q: What about the Activity (Vibrio anguillarum 775 [14]) of the same substance?
A: inactive

Q: And the Activity (CHSE-214 [15])?
A: inactive

Q: And the Activity (Yersinia ruckeri [16])?
A: inactive

Q: What about the Activity (Vibrio vulnificus [17]) of the same substance?
A: inactive

Q: What about the MIC [18] of the same substance?
A: 147 µg/mL

Q: And the MIC (Vibrio vulnificus [19])?
A: 136 µg/mL

Q: And the MIC (Pseudomonas fluorescens [20])?
A: 24 µg/mL
